# CHO-K1 Ca antag: nonselective inhibitor or artifact in parental CHO-K1 cells; ATP-induced calcium, Fluo-8 fluorescence; inhibition, % at 3 µM; actives 0.6% (n = 360,000); AID 602250;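 active = inhibition above a per-plate cutoff, the plate's mean sample inhibition plus 3 SD, cut at about 24% in these data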
# OX1R antag-1: antagonists of human orexin 1 receptor | actives 0.43% (n = 330,000) | inhibition, % at 5 µM | CHO/OX1R cells, Fluo-8 calcium fluorescence, orexin A | AID 434989;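 active = inhibition above its plate's threshold, mean inhibition of all tested compounds on the plate plus 3 SD, cut at about 37% in these data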
# Target sequence (O43613 whole entry, looked up): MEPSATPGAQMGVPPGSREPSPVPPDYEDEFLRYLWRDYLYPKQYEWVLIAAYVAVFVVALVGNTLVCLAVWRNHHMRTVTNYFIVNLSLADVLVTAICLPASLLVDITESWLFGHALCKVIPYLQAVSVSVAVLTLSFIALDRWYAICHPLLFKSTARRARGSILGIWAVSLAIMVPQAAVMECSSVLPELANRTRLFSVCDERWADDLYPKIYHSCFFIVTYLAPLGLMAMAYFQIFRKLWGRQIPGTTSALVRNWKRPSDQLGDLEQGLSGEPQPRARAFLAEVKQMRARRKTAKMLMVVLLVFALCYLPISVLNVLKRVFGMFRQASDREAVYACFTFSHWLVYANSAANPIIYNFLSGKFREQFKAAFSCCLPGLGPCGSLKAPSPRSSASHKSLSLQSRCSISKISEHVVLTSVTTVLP
# CHO parental Ca: signal in parental CHO cells, OX1R antagonist counter-screen; inhibition, % at 5.6 µM; parental CHO-K1, ATP-induced calcium, Fluo-8 fluorescence; actives 0.63% (n = 330,000);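 active = inhibition above that plate's mean sample inhibition plus 3 SD, cut at about 26% in these data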
#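 Test system: parental CHO cells; detection: calcium-sensitive Fluo-8 fluorescence; evaluation: percent inhibition of calcium signal; also added: ATP as calcium-mobilizing challenge; repeats: one well per compound; control set: ATP-challenged DMSO wells low, unchallenged DMSO wells high; compound: single nominal dose of 5.6 µM per compound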
# OX1R antag-2: antagonists of human orexin 1 receptor (OX1R); OX1R-expressing cells, FRET antagonist read-out; inhibition, % at 6.6 µM; actives 1.8% (n = 330,000); O43613; AID 485270; in the data active = inhibition mostly above about 38%, no sharp cut-off; inactive = mostly below about 40%
# CHO-K1 Ca PAM: M1 PAM counterscreen hit in parental CHO-K1 cells; actives 0.02% (n = 360,000); ATP EC20, Fluo-8 calcium fluorescence; 0% at ATP EC20, 100% at ATP max; activation, % at 3 µM; AID 602247;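 active = activation above the run cutoff, the mean activation of all test compounds plus 3 SD, cut at about 40% in these data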;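 also: peak over basal fluorescence ratio in a 140 s read after ATP addition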
# CHO-K1 Ca ag: counter-screen for M1 agonists: effect in parental CHO-K1 cells; Fluo-8 calcium fluorescence; scaled to maximal ATP response, vehicle zero; activation, % at 3 µM; actives 0.48% (n = 360,000); in the data active = activation above about 15%;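 also: untransfected CHO-K1 host cells lacking M1 receptor as counterscreen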
# A number is an active result; i = inactive; nt = no result given. This is a sample that favours compounds with a hit; in the whole collection about 2.9% have one here.
SMILES,CHO-K1 Ca antag,OX1R antag-1,CHO parental Ca,OX1R antag-2,CHO-K1 Ca PAM,CHO-K1 Ca ag
CC(=O)Nc1ccc(C(=O)COC(=O)C2CCCCC2)c(F)c1,i,i,i,i,i,i
CN(CC(=O)Nc1ccc2c(c1)CCC2)CC(=O)Nc1ccccc1Br,i,i,i,40,i,i
C=CCn1cc(CN2CCC(C(=O)Nc3cccc(-c4cccc(Cl)c4)c3)CC2)c(C)n1,i,i,i,i,i,i
CCOC(=O)/C=C/C(=O)Nc1ccc(Oc2ccccc2)cc1,28,i,44,i,i,i
O=C(O)c1cc(-c2ccc3c(c2)OCCO3)n[nH]1,i,i,i,i,i,i
COc1ccc(Nc2cc(NCCCO)c([N+](=O)[O-])c3nonc23)cc1,i,i,i,49,i,i
O=C(CN1C(=O)c2ccccc2S1(=O)=O)N1CCc2ccccc2C1,25,i,i,i,i,i
O=C(Nc1ccncc1)c1ccc2c(c1)S(=O)(=O)c1ccccc1C2=O,i,i,i,75,i,i
CC1CCCCC1NC(=O)C(Cc1ccccc1)NS(=O)(=O)c1cccs1 (stereo not drawn),i,i,i,i,i,i
COc1ccc2cc(C(C)C(=O)N3CCC(C(N)=O)CC3)ccc2c1 (stereo not drawn),i,i,i,i,i,i
COCCNC(=O)c1cnn2c(C(F)F)cc(-c3ccc(C)cc3)nc12,i,i,i,i,i,i
CCOC(=O)C1CCCN(C(=O)c2cccc(S(=O)(=O)N(C)c3ccc(C)cc3)c2)C1 (stereo not drawn),i,i,i,57.7,i,i
CC1(C(=O)NCCC#N)CCN1C(=O)Cc1ccc(-c2ccccc2)cc1 (stereo not drawn),i,nt,nt,nt,i,i
Cc1ccc(/C=C/c2nc3ccccc3c(=O)n2CCc2ccccc2)cc1,25.9,i,i,i,i,i
CCCCCCC#Cc1cncc(C(=O)NNC(=O)Nc2cc(Cl)cc(Cl)c2)c1,i,i,i,i,i,i
CCc1cccc(C)c1NC(=O)CN(C)Cc1ccc(Br)cc1,i,i,40,i,i,i
COc1ccc(CN(Cc2ccccn2)C(=O)CN2C(=O)COc3ccccc32)cc1,i,i,i,i,i,i
Nc1c(SCCC(=O)O)ccc2c1C(=O)c1ccccc1C2=O,i,i,i,43,i,i
C[C@H]1CCCCO[C@H](CN(C)S(=O)(=O)c2cn(C)cn2)[C@@H](C)CN([C@@H](C)CO)C(=O)c2cc(NS(=O)(=O)c3ccccc3)ccc2O1,i,nt,nt,nt,i,i
CC(=O)N1C(=O)C2(NCC(C)N2)c2ccccc21 (stereo not drawn),i,nt,nt,nt,i,i
N=C1/C(=C\c2coc3ccccc3c2=O)C(=O)N=C2SC=CN12,31,i,30,i,i,83
O=Cc1cc(-c2ccccc2)[nH]c1-c1ccccc1,i,i,74,i,i,i
CCCCn1c(SCc2nc(N)nc(Nc3ccccc3C)n2)nc2ccccc2c1=O,i,i,i,71,i,i
O=C1/C(=C/c2ccc(O)c(O)c2)Oc2cc(O)ccc21,i,i,i,i,i,i
COc1ccc(-c2nc(CN3CCC(C(=O)N4CCOCC4)CC3)c(C)o2)cc1C,i,i,i,i,i,i
SMILES,CHO-K1 Ca antag,OX1R antag-1,CHO parental Ca,OX1R antag-2,CHO-K1 Ca PAM,CHO-K1 Ca ag
O=c1oc2ccccc2c(Nc2cccc3ccccc23)c1[N+](=O)[O-],26,i,i,i,i,i
O=C(COC(=O)CCc1ccccc1)Nc1ccc(F)cc1Cl,i,i,i,i,i,i
CC(C)Oc1ccc(/C=N/NC(=O)c2nnn(-c3nonc3N)c2CN(C)c2ccccc2)cc1,i,i,i,56,i,i
CC[n+]1cc(-c2ccccc2)nc(N2CCOCC2)n1,i,i,i,51,i,i
CCOc1ccc(/C=N/NC(=O)c2nnn(-c3nonc3N)c2-c2cccs2)cc1,i,i,i,i,i,34
CC(=O)Nc1ccc(NC(=O)CSc2ccc(-c3cccs3)nn2)cc1,i,i,i,i,i,i
CC(C)c1ccc(NC(=O)[C@H](NC(=O)[C@@H]2Cc3ccccc3CN2)c2ccccc2)cc1,i,i,i,i,i,i
COc1ccc(CCNC(=O)Nc2cccc([N+](=O)[O-])c2)cc1,i,i,i,i,i,15
Cn1cc(CN2CCCC(C(=O)c3ccc(-c4ccccc4)c(F)c3)C2)cn1 (stereo not drawn),i,i,i,i,i,i
Cc1occc1C(=O)N1CCCC(Nc2ccc(F)c(F)c2)C1 (stereo not drawn),i,i,i,i,i,16
Cc1cc(/C=C2/SC(=S)N(c3cccc(C(F)(F)F)c3)C2=O)c(C)n1-c1cccnc1,36,i,50,i,i,i
Cc1ccc(S(=O)(=O)N(C)C)cc1NC(=O)COC(=O)CSc1ccccc1,i,i,i,i,i,i
C=CCc1cccc(/C=N/NC(=O)c2ccc3nc[nH]c3c2)c1O,i,i,i,i,i,i
O=C(CCC(=O)Nc1ccc(Cl)cc1Cl)N/N=C/c1ccc([N+](=O)[O-])o1,i,i,i,i,i,i
COc1ccc(CCNC(=O)c2cc3c(=O)n4cccc(C)c4nc3n(CC3CCCO3)c2=N)cc1 (stereo not drawn),i,i,i,i,i,i
CCn1c(CNC(=O)c2cc(OC)c(OC)c(OC)c2)cc2ccccc21,i,i,i,69,i,i
O=C(O)c1cccc([N+](=O)[O-])c1C(=O)Nc1cccc2ccccc12,23.7,i,i,i,i,i
CN(CCCC(=O)NCc1ccc2c(c1)OCO2)S(=O)(=O)c1ccc([N+](=O)[O-])cc1,i,i,i,66.3,i,i
CCN(CC)C(=O)COC(=O)c1ccc(C)c(NC(=O)c2ccco2)c1,i,i,i,i,i,i
COc1cc(/C=N/NS(=O)(=O)c2ccccc2)c(OC)c(OC)c1,i,i,i,i,i,16
CC(=O)Oc1ccc2c(c1)Oc1cc(OC(C)=O)ccc1C21OC(=O)c2ccccc21,101.5,106.1,101.4,59.9,i,824.0
O=C(Cc1n[nH]c(=O)c2ccccc12)NCc1ccc(Cl)cc1,i,i,i,i,i,i
Cc1cc(N2CCN(C(=O)c3cccs3)CC2)c(F)cc1[N+](=O)[O-],i,i,52,i,i,i
COc1cccc(C(O)c2nc(-c3cccc(CO)c3)cs2)c1 (stereo not drawn),i,nt,nt,nt,i,i
Cc1cccc(C)c1NC(=O)c1sccc1SCc1cccc(C(F)(F)F)c1,i,37,53,i,i,i
CCOC(=O)C1CCCN(C(=O)C2c3ccccc3Oc3ccccc32)C1 (stereo not drawn),i,i,i,44.9,i,19.9
CC1(C(=O)Nc2cccc(C#N)c2)CCN1C(=O)Cc1ccc(-c2ccccc2)cc1 (stereo not drawn),28,nt,nt,nt,i,i
